Assays:
Type in all cases: ADME
[1] = Tested for the half life period at the pH of 2.5; conditions: pH 2.5
How it was run: (§1)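 Hydrolysis followed by HPLC at 37 °C: 2 mM solutions in phosphate mobile phase B with 4 mM 2,6-lutidine as internal standard, pH set to 2.5 or 7.2 with HCl or KOH. Reverse-phase gradient of acetonitrile/mobile phase B, detection at 250 nm. Half-life derived from disappearance over time. For fast pH 7.2 conversion, acidic solution brought to 7.2 then back to 2.5 (<1 min).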

[2] = Tested for the half life period at the pH of 7.2; conditions: pH 7.2; how it was run: as §1
[3] = Tested for the half life period at the pH of 7.2; Stable; conditions: pH 7.2; how it was run: as §1
[4] = Tested for the half life period at the pH of 2.5; Stable; conditions: pH 2.5; how it was run: as §1

| Compound | half-life [1] [h] | half-life [2] [min] | T1/2 [3] | T1/2 [4] | T1/2 [1] [h] |
| --- | --- | --- | --- | --- | --- |
| N[C@@H](CSC(=O)c1ccccc1O)C(=O)O | 4.18 | < 1 |  |  |  |
| O=C(N[C@@H](CS)C(=O)O)c1ccccc1O |  |  | Stable | Stable |  |
| O=C(O)[C@@H]1CSC(c2ncccc2O)=N1 | 8.74 |  | Stable |  |  |
| O=C(O)[C@@H]1CSC(c2ccccc2O)=N1 | 31.7 |  | Stable |  |  |
| C[C@]1(C(=O)O)CSC(c2ncccc2O)=N1 [DESFERRITHIOCIN] | 18.6 |  | Stable |  |  |
| deaza-desmethyl-DFT complex with iron (III) |  |  | Stable |  | > 480 |
